The values below come from ChEMBL document CHEMBL1914440, “Discovery of potent, selective, and orally bioavailable alkynylphenoxyacetic acid CRTH2 (DP2) receptor antagonists for the treatment of allergic inflammatory diseases” (J Med Chem, 2011).

The target of this experiment is T1, Prostaglandin D2 receptor 2 (Homo sapiens, UniProt Q9Y5Y4).
T1 sequence (Q9Y5Y4 whole entry): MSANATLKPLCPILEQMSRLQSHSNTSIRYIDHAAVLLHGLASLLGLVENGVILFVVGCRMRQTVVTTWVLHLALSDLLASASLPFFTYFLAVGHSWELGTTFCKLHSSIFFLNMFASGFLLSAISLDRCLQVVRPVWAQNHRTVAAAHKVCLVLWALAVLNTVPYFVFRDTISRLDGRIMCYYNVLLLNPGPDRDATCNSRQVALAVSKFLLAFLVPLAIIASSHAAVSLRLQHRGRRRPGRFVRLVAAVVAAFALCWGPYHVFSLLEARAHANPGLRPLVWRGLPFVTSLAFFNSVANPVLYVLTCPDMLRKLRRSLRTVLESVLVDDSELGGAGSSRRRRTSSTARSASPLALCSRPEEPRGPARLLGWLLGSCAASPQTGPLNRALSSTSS
Description: Displacement of [3H]PGD2 from human CRTH2 expressed in chinese hamster CHO cells by liquid scintillation counting. The experiment is classed as cell-based. The gist of the method:
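Scintillation proximity competition assay: 2–5 μg human CRTH2 cell membranes, 1.5 nM [3H]PGD2, WGA-SPA beads, 10 mM HEPES/KOH pH 7.4, 10 mM MnCl2, protease inhibitors, 1% DMSO; 90 min, room temperature, shaking. Nonspecific binding defined with 1 μM PGD2. Ki by Cheng–Prusoff, mean of ≥3 independent dose–response experiments.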
Background: In a radioligand displacement assay an active substance lowers the binding of a labelled ligand.
`CCS(=O)(=O)c1ccc(C)c(C#Cc2cc(Cl)ccc2OCC(=O)O)c1` returned a Ki of 8.6 nM. The same measure for `CS(=O)(=O)c1cncc(C#Cc2cc(Cl)ccc2OCC(=O)O)c1`: 60 nM.

`Cc1ccc(S(=O)(=O)C(C)C)cc1C#Cc1cc(Cl)ccc1OCC(=O)O` displayed a Ki of 6 nM. The same measure for `O=C(O)COc1ccc(Cl)cc1C#Cc1cccc(S(=O)(=O)CCCO)c1`: 28 nM; for `CCCCCCc1ccncc1C#Cc1cc(Cl)ccc1OCC(=O)O`: 43 nM.

In the case of `CC1(C)C(O)c2ccc(C#Cc3cc(Cl)ccc3OCC(=O)O)cc2S1(=O)=O` (stereo not drawn), the affinity corresponds to a Ki of 33 nM. The same measure for `CCCS(=O)(=O)c1cccc(C#Cc2cc(-c3ccsc3)ccc2OCC(=O)O)c1`: 18 nM. Turning to `CS(=O)(=O)Cc1cccc(C#Cc2cc(Cl)ccc2OCC(=O)O)c1`, the inhibitory constant (Ki) stood at 48 nM.

In the case of `CN(c1cccc(C#Cc2cc(Cl)ccc2OCC(=O)O)c1)S(C)(=O)=O`, the affinity, expressed as Ki, was 122 nM. The same measure for `O=C(O)COc1ccc(Cl)cc1C#Cc1cncc(S(=O)(=O)N2CCOCC2)c1`: 41 nM; for `O=C(O)COc1ccc(Cl)cc1C#Cc1ccccc1Cl`: 28 nM. The result for `CS(=O)(=O)c1cc(C#Cc2cc(Cl)ccc2OCC(=O)O)ccc1-c1ccccc1Cl` reads 3.5 nM.

`COC1(C)c2ccc(C#Cc3cc(Cl)ccc3OCC(=O)O)cc2S(=O)(=O)C1(C)C` (stereo not drawn): the Ki worked out at 25 nM.

Regarding `CS(=O)(=O)Nc1cncc(C#Cc2cc(Cl)ccc2OCC(=O)O)c1`, the affinity, expressed as Ki, was 19 nM. The same measure for `CCCS(=O)(=O)c1cccc(C#Cc2cc(-c3sc(C)nc3C)ccc2OCC(=O)O)c1`: 54 nM; for `CCCS(=O)(=O)c1cccc(C#Cc2cc(-c3cccs3)ccc2OCC(=O)O)c1`: 12 nM; for `CN(C)C(=O)c1ccc(C#Cc2cc(Cl)ccc2OCC(=O)O)cc1`: 55 nM. The same measure for `CC(C)S(=O)(=O)c1cc(C#Cc2cc(Cl)ccc2OCC(=O)O)ccc1C(=O)N1CCOCC1`: 87 nM. For `CCN(Cc1cc(-c2ccc(OC)cn2)ccc1-c1cc(CC(=O)O)ccc1OC)C(=O)C1CC1`, the inhibitory constant (Ki) was 5 nM.

Molecule `CC1(O)c2ccc(C#Cc3cc(Cl)ccc3OCC(=O)O)cc2S(=O)(=O)C1(C)C` (stereo not drawn) yielded a Ki of 28 nM. `CCCC(Oc1ccc(Cl)cc1C#Cc1cc(S(=O)(=O)CCC)ccc1C)C(=O)O` (stereo not drawn) registered a Ki of 57 nM. The result for `O=C(O)COc1ccc(Cl)cc1C#Cc1ccccc1` reads 108 nM; that for `Cc1ccc(OCC(=O)O)c(C#Cc2ccccc2Cl)c1`, 283 nM; that for `CNS(=O)(=O)c1ccc(C)c(C#Cc2cc(Cl)ccc2OCC(=O)O)c1`, 10 nM. `Cc1ccc(S(=O)(=O)CC(C)C)cc1C#Cc1cc(Cl)ccc1OCC(=O)O` showed a Ki of 3 nM. The result for `O=C(O)COc1ccc(Cl)cc1C#Cc1ccc2c(c1)S(=O)(=O)C=C2` reads 25 nM; that for `CCCS(=O)(=O)c1cccc(C#Cc2cc(C(F)(F)F)ccc2OCC(=O)O)c1`, 10 nM.

Regarding `Cc1ccc(S(=O)(=O)N2CCCCC2)cc1C#Cc1cc(Cl)ccc1OCC(=O)O`, affinity was put at a Ki of 5 nM. The result for `COc1ccc(-c2ccc(C#Cc3cc(Cl)ccc3OCC(=O)O)cc2S(C)(=O)=O)cc1` reads 7 nM; that for `CCN(CC)S(=O)(=O)c1ccc(C)c(C#Cc2cc(Cl)ccc2OCC(=O)O)c1`, 3.4 nM.

Turning to `Cc1ccc(S(=O)(=O)c2ccccc2)cc1C#Cc1cc(Cl)ccc1OCC(=O)O`, the affinity, expressed as Ki, was 6 nM. The same measure for `O=C(O)COc1ccc(Cl)cc1C#Cc1ccccn1`: 1120 nM; for `O=C(O)COc1ccc(Cl)cc1C#Cc1cccc(C(F)(F)F)c1`: 92 nM.

`CCCS(=O)(=O)c1ccc(F)c(C#Cc2cc(Cl)ccc2OC(C)(C)C(=O)O)c1` registered a Ki of 260 nM.

For `O=C(O)COc1ccc(Cl)cc1C#Cc1ccccc1C(F)(F)F`, the inhibition constant Ki was determined as 24 nM. For the molecule `N#Cc1ccc(OCC(=O)O)c(C#Cc2ccccc2Cl)c1`, affinity was put at a Ki of 24 nM. For `CCCS(=O)(=O)c1ccc(C)c(C#Cc2cc(Cl)ccc2OC(CC(C)C)C(=O)O)c1` (stereo not drawn), affinity was put at a Ki of 515 nM.

Turning to `Cc1ccc(S(=O)(=O)NC(C)(C)C)cc1C#Cc1cc(Cl)ccc1OCC(=O)O`, the inhibition constant (Ki) amounted to 5 nM. The same measure for `COCc1ccc(F)c(C#Cc2cc(Cl)ccc2OCC(=O)O)c1`: 72 nM; for `Cc1ncc(S(=O)(=O)N(C)C)cc1C#Cc1cc(Cl)ccc1OCC(=O)O`: 41 nM; for `O=C(O)COc1ccc(Cl)cc1C#Cc1ccc(F)cc1F`: 101 nM.

Molecule `CN(c1cncc(C#Cc2cc(Cl)ccc2OCC(=O)O)c1)S(C)(=O)=O` had a Ki of 378 nM.

In the case of `CCCS(=O)(=O)c1ccc(F)c(C#Cc2cc(Cl)ccc2OC(C)C(=O)O)c1` (stereo not drawn), the inhibition constant Ki amounted to 3 nM. The result for `CCCS(=O)(=O)c1cccc(C#Cc2cc(F)ccc2OCC(=O)O)c1` reads 65 nM; that for `O=C(O)COc1ccc(Cl)cc1C#Cc1cncc(S(=O)(=O)NCCO)c1`, 301 nM. The same measure for `CCN(CC)C(=O)c1ccc(C#Cc2cc(Cl)ccc2OCC(=O)O)cc1S(=O)(=O)C(C)C`: 46 nM; for `O=C(O)COc1ccc(Cl)cc1C#Cc1ccc(Cl)cc1`: 60 nM; for `O=C(O)COc1ccc(Cl)cc1C#Cc1ccncc1`: 601 nM. The result for `O=C(O)COc1ccc(Cl)cc1C#Cc1cc(CO)ccc1F` reads 73 nM; that for `CC(C)(C)N1C(=O)c2ccc(C#Cc3cc(Cl)ccc3OCC(=O)O)cc2S1(=O)=O`, 14 nM. Molecule `Cc1ccc(S(=O)(=O)CCO)cc1C#Cc1cc(Cl)ccc1OCC(=O)O` came in with a Ki of 19 nM. The result for `Cc1ccncc1C#Cc1cc(Cl)ccc1OCC(=O)O` reads 25 nM. The result for `CC1(C)C(=O)c2ccc(C#Cc3cc(Cl)ccc3OCC(=O)O)cc2S1(=O)=O` reads 31 nM; that for `O=C(O)COc1ccccc1C#Cc1ccccc1Cl`, 747 nM. For the molecule `Cc1ccc(S(=O)(=O)Cc2ccccc2)cc1C#Cc1cc(Cl)ccc1OCC(=O)O`, the Ki came to 5 nM. The same measure for `Cn1ccnc1C#Cc1cc(Cl)ccc1OCC(=O)O`: 1470 nM; for `CN(C)C(=O)c1cccc(C#Cc2cc(Cl)ccc2OCC(=O)O)c1`: 52 nM.

`CCCS(=O)(=O)c1ccc(C)c(C#Cc2cc(Cl)ccc2OC(C)C(=O)O)c1` (stereo not drawn) had a Ki of 1.2 nM. The same measure for `CS(=O)(=O)c1ccc(C#Cc2cc(Cl)ccc2OCC(=O)O)cc1`: 86 nM. The same measure for `O=C(O)COc1cc(F)ccc1C#Cc1ccccc1Cl`: 4780 nM; for `O=C(O)COc1ccc(Cl)cc1C#Cc1ccc(Cl)s1`: 183 nM; for `COC1c2ccc(C#Cc3cc(Cl)ccc3OCC(=O)O)cc2S(=O)(=O)C1(C)C` (stereo not drawn): 21 nM. The result for `CCCS(=O)(=O)c1cccc(C#Cc2c(Cl)cccc2OCC(=O)O)c1` reads 55 nM; that for `CCCS(=O)(=O)c1cc(C#Cc2cc(Cl)ccc2OCC(=O)O)c(C)cc1NC(C)=O`, 1.3 nM. `CCCc1ccncc1C#Cc1cc(Cl)ccc1OCC(=O)O` registered a Ki of 4.3 nM. In turn, `CN(C)S(=O)(=O)c1cccc(C#Cc2cc(Cl)ccc2OCC(=O)O)c1` returned a Ki of 14 nM. The result for `Cc1ccc(S(=O)(=O)N(C)CCN(C)C)cc1C#Cc1cc(Cl)ccc1OCC(=O)O` reads 369 nM. The same measure for `C[S+]([O-])c1cccc(C#Cc2cc(Cl)ccc2OCC(=O)O)c1` (stereo not drawn): 3.2 nM; for `Cc1cc[n+]([O-])cc1C#Cc1cc(Cl)ccc1OCC(=O)O`: 17 nM; for `CS(=O)(=O)c1cc(C#Cc2cc(Cl)ccc2OCC(=O)O)ccc1-c1ccc(C(F)(F)F)cc1`: 43 nM. On to `CS(=O)(=O)c1cc(C#Cc2cc(Cl)ccc2OCC(=O)O)ccc1-c1cccc(Cl)c1`, for which the inhibitory constant (Ki) was 16 nM. The same measure for `CS(=O)(=O)Nc1cccc(C#Cc2cc(Cl)ccc2OCC(=O)O)c1`: 54 nM; for `CCCS(=O)(=O)c1ccc(C)c(C#Cc2cc(Cl)ccc2OC(CC)C(=O)O)c1` (stereo not drawn): 30 nM. The result for `CCCS(=O)(=O)c1cccc(C#Cc2c(OCC(=O)O)ccc3ccccc23)c1` reads 44 nM; that for `Cc1ccc(S(=O)(=O)CCc2ccccc2)cc1C#Cc1cc(Cl)ccc1OCC(=O)O`, 7 nM; that for `O=C(O)COc1ccc(Cl)cc1C#Cc1ccc2c(c1)S(=O)(=O)CC2`, 23 nM. The result for `COc1ccccc1C#Cc1cc(Cl)ccc1OCC(=O)O` reads 190 nM. For the molecule `CC(C)Cc1ccncc1C#Cc1cc(Cl)ccc1OCC(=O)O`, affinity was put at a Ki of 4.9 nM.

As to `CS(=O)(=O)c1cc(C#Cc2cc(Cl)ccc2OCC(=O)O)ccc1-c1ccccc1`, the Ki stood at 5 nM. The same measure for `O=C(O)COc1ccc(Cl)cc1C#Cc1cccc(CO)c1F`: 41 nM; for `Cc1ccc(S(=O)(=O)N2CCN(C)CC2)cc1C#Cc1cc(Cl)ccc1OCC(=O)O`: 21 nM; for `O=C(O)COc1ccc(Cl)cc1C#Cc1ccccc1F`: 47 nM. In turn, `Cc1ccc(S(=O)(=O)N(C)CCCN(C)C)cc1C#Cc1cc(Cl)ccc1OCC(=O)O` displayed an inhibition constant (Ki) of 287 nM.

`CC(C)S(=O)(=O)c1cc(C#Cc2cc(Cl)ccc2OCC(=O)O)ccc1C(=O)N(C)C` returned an inhibitory constant (Ki) of 65 nM. For the molecule `COCc1ccc(C#Cc2cc(Cl)ccc2OCC(=O)O)c(F)c1`, the Ki came out at 22 nM. The same measure for `CS(=O)(=O)c1cc(C#Cc2cc(Cl)ccc2OCC(=O)O)ccc1-c1ccc(Cl)cc1`: 14 nM; for `Cc1ncccc1C#Cc1cc(Cl)ccc1OCC(=O)O`: 143 nM; for `COc1cccc(-c2ccc(C#Cc3cc(Cl)ccc3OCC(=O)O)cc2S(C)(=O)=O)c1`: 8 nM.

A word on the Ki: it is a dissociation constant, usually derived from enzyme kinetics or from competition with a known ligand. Lower therefore signals tighter binding.
